Test results published in ChEMBL document CHEMBL1122848, “5-(Haloalkyl)-2'-deoxyuridines: a novel type of potent antiviral nucleoside analogue” (1985).
≈ marks a conversion by molar mass, not a printed value.

What was measured:
Mus musculus [1] = test: Effect of delayed treatment on mortality of systemically infected mice at 25 mg/kg per day administered through oral route after 3 hr of start of treatment; assay type: functional
Method in brief: (§1)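 Hairless (hr/hr) mice, 18–20 g, ten per group, inoculated intraperitoneally with HSV-1 strain Brand at 2 × 10⁵ PFU/0.2 mL per mouse. Dosing was 25 mg/kg per day, given twice daily either intraperitoneally or orally by gavage. Treatment started at 3, 24, 48 or 72 h post-infection. Read-out was percent survivors.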

Human alphaherpesvirus 1 = test: Minimum inhibitory concentration against HSV-1.; assay type: functional
Method in brief: (§2)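 CPE-inhibition assay in HEp-2 cells. Compound was serially diluted 3-fold in E-MEM, then virus (HSV-1 Brand or HSV-2 K979) and a cell suspension in E-MEM plus 15% FCS were added together. Virus input gave 90–100% CPE in infected controls after 3 days. Plates were then fixed and stained, and CPE was scored.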

Mus musculus [2] = test: In vivo evaluation for the percent survivors in systemic HSV-1 infection of Mice administered through oral route at a dose 2.5 mg/kg per day; assay type: functional
Method in brief: (§3)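 Systemic infection model in hairless (hr/hr) mice weighing 18–20 g, twelve per group. Mice were inoculated i.p. with HSV-1 (Brand) at 2 × 10⁵ PFU/0.2 mL per mouse. Compound was given twice a day i.p. or by oral gavage at the stated daily dose. Read-out was percent survivors.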

Mus musculus [3] = test: In vivo evaluation for the percent survivors in systemic HSV-1 infection of Mice administered through oral route at a dose 5 mg/kg per day; assay type: functional; method in brief: as §3
Mus musculus [4] = test: In vivo evaluation for the percent survivors in systemic HSV-1 infection of Mice administered intraperitoneally at a dose 10 mg/kg per day; assay type: functional; conditions: route intraperitoneal; method in brief: as §3
Mus musculus [5] = test: In vivo evaluation for the percent survivors in systemic HSV-1 infection of Mice administered intraperitoneally at a dose 1 mg/kg per day; assay type: functional; conditions: route intraperitoneal; method in brief: as §3
Mus musculus [6] = test: In vivo evaluation for the percent survivors in systemic HSV-1 infection of Mice administered through oral route at a dose 25 mg/kg per day; assay type: functional; method in brief: as §3
Mus musculus [7] = test: Effect of delayed treatment on mortality of systemically infected mice at 25 mg/kg per day administered Intraperitoneally after 48 hr of start of treatment; assay type: functional; conditions: route intraperitoneal; method in brief: as §1
Mus musculus [8] = test: Effect of delayed treatment on mortality of systemically infected mice at 25 mg/kg per day administered Intraperitoneally after 3 hr of start of treatment; assay type: functional; conditions: route intraperitoneal; method in brief: as §1
HEp-2 = test: Minimum toxic effect against HEp-2 cells.; assay type: functional, Homo sapiens
Method in brief: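 Uninfected HEp-2 cells were exposed to 3-fold serial dilutions of compound in E-MEM with FCS, run alongside the CPE assay. Cell density was set to reach a monolayer in 1–2 days. Plates were fixed and stained at 3 days. MTC is the lowest concentration causing visible toxic effects.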

Mus musculus [9] = test: In vivo evaluation for the percent survivors in systemic HSV-1 infection of Mice administered intraperitoneally at a dose 25 mg/kg per day; assay type: functional; conditions: route intraperitoneal; method in brief: as §3
Mus musculus [10] = test: Effect of delayed treatment on mortality of systemically infected mice at 25 mg/kg per day administered through oral route after 72 hr of start of treatment; assay type: functional; method in brief: as §1
Mus musculus [11] = test: Effect of delayed treatment on mortality of systemically infected mice at 25 mg/kg per day administered Intraperitoneally after 72 hr of start of treatment; assay type: functional; conditions: route intraperitoneal; method in brief: as §1
Mus musculus [12] = test: Effect of delayed treatment on mortality of systemically infected mice at 25 mg/kg per day administered Intraperitoneally after 24 hr of start of treatment; assay type: functional; conditions: route intraperitoneal; method in brief: as §1
Mus musculus [13] = test: In vivo evaluation for the percent survivors in systemic HSV-1 infection of Mice administered intraperitoneally at a dose 100 mg/kg per day; assay type: functional; conditions: route intraperitoneal; method in brief: as §3
Human alphaherpesvirus 2 = test: Minimum inhibitory concentration against HSV-2.; assay type: functional; method in brief: as §2
Mus musculus [14] = test: In vivo evaluation for the percent survivors in systemic HSV-1 infection of Mice administered intraperitoneally at a dose 50 mg/kg per day; assay type: functional; conditions: route intraperitoneal; method in brief: as §3
Mus musculus [15] = test: In vivo evaluation for the percent survivors in systemic HSV-1 infection of Mice administered through oral route at a dose 50 mg/kg per day; assay type: functional; method in brief: as §3
Mus musculus [16] = test: Effect of delayed treatment on mortality of systemically infected mice at 25 mg/kg per day administered through oral route after 24 hr of start of treatment; assay type: functional; method in brief: as §1
Mus musculus [17] = test: In vivo evaluation for the percent survivors in systemic HSV-1 infection of Mice administered intraperitoneally at a dose 5 mg/kg per day; assay type: functional; conditions: route intraperitoneal; method in brief: as §3
Mus musculus [18] = test: Effect of delayed treatment on mortality of systemically infected mice at 25 mg/kg per day administered through oral route after 48 hr of start of treatment; assay type: functional; method in brief: as §1
Mus musculus [19] = test: In vivo evaluation for the percent survivors in systemic HSV-1 infection of Mice administered through at a dose 25 mg/kg per day; assay type: functional; method in brief: as §3
Mus musculus [20] = test: In vivo evaluation for the percent survivors in systemic HSV-1 infection of Mice administered through intraperitoneal at a dose 50 mg/kg per day; assay type: functional; method in brief: as §3
Mus musculus [21] = test: In vivo evaluation for the percent survivors in systemic HSV-1 infection of Mice administered through intraperitoneal at a dose 100 mg/kg per day; assay type: functional; method in brief: as §3
Mus musculus [22] = test: In vivo evaluation for the percent survivors in systemic HSV-1 infection of Mice administered through intraperitoneal at a dose 10 mg/kg per day; assay type: functional; method in brief: as §3
Mus musculus [23] = test: In vivo evaluation for the percent survivors in systemic HSV-1 infection of Mice administered through intraperitoneal at a dose 1 mg/kg per day; assay type: functional; method in brief: as §3
Mus musculus [24] = test: In vivo evaluation for the percent survivors in systemic HSV-1 infection of Mice administered through intraperitoneal at a dose 5 mg/kg per day; assay type: functional; method in brief: as §3

Row | Structure (SMILES) | MIC (Human alphaherpesvirus 1) [µg/mL] | MTC (HEp-2) [µg/mL] | MIC (Human alphaherpesvirus 2) [µg/mL] | also measured
1 | O=c1[nH]c(=O)n([C@H]2C[C@H](O)[C@@H](CO)O2)cc1CCCl | 0.03 (≈ 0.103 µM) | 330 | 3 (≈ 10.3 µM) | Survivors (Mus musculus [1]): 80%; Survivors (Mus musculus [2]): 82%; Survivors (Mus musculus [3]): 67%; Survivors (Mus musculus [4]): 91%; Survivors (Mus musculus [5]): 75%; Survivors (Mus musculus [6]): 100%; Survivors (Mus musculus [7]): 80%; Survivors (Mus musculus [8]): 100%; Survivors (Mus musculus [9]): 83%; Survivors (Mus musculus [10]): 70%; Survivors (Mus musculus [11]): 60%; Survivors (Mus musculus [12]): 100%; Survivors (Mus musculus [13]): 100%; Survivors (Mus musculus [14]): 92%; Survivors (Mus musculus [15]): 100%; Survivors (Mus musculus [16]): 90%; Survivors (Mus musculus [17]): 92%; Survivors (Mus musculus [18]): 100%
2 | O=c1[nH]c(=O)n([C@@H]2C[C@H](O)[C@@H](CO)O2)cc1CCCl | 3 (≈ 10.3 µM) | 100 | 100 (≈ 344 µM) | –
3 | O=c1[nH]c(=O)n([C@@H]2C[C@H](O)[C@@H](CO)O2)cc1CCBr | 3 (≈ 8.95 µM) | 330 | > 100 | –
4 | O=c1[nH]c(=O)n([C@H]2C[C@H](O)[C@@H](CO)O2)cc1CCBr | 3 (≈ 8.95 µM) | 100 | 100 (≈ 298 µM) | –
5 | O=c1[nH]c(=O)n([C@H]2C[C@H](O)[C@@H](CO)O2)cc1CCCCl | 0.3 (≈ 0.984 µM) | 100 | 30 (≈ 98.4 µM) | –
6 | COC(=O)/C=C/c1cn([C@H]2C[C@H](O)[C@@H](CO)O2)c(=O)[nH]c1=O | 0.3 (≈ 0.961 µM) | 100 | 30 (≈ 96.1 µM) | –
7 | O=c1nc2c(cn1[C@H]1C[C@H](O)[C@@H](CO)O1)CCO2 | > 100 | 330 | > 100 | –
8 | O=c1[nH]c(=O)n([C@H]2C[C@H](O)[C@@H](CO)O2)cc1CCO | 100 (≈ 367 µM) | 330 | 100 (≈ 367 µM) | –
9 | O=c1[nH]c(=O)n([C@H]2C[C@H](O)[C@@H](CO)O2)cc1CCI | 1 (≈ 2.62 µM) | 330 | 30 (≈ 78.5 µM) | –
10 | O=c1[nH]c(=O)n([C@H]2C[C@H](O)[C@@H](CO)O2)cc1CCCO | > 100 | 330 | > 100 | –
11 | O=c1[nH]c(=O)n(C2CC(O)C(CCl)O2)cc1CCCCl (stereo not given) | > 100 | 330 | > 100 | –
12 | O=c1[nH]c(=O)n(C2CC(O)C(CCl)O2)cc1CCCl (stereo not given) | 100 (≈ 323 µM) | 330 | > 100 | –
13 | O=c1[nH]c(=O)n(C2CC(O)C(CBr)O2)cc1CCBr (stereo not given) | 30 (≈ 75.4 µM) | 330 | 100 (≈ 251 µM) | –
14 | O=c1[nH]c(=O)n(C2CC(O)C(CI)O2)cc1CCI (stereo not given) | 30 (≈ 61 µM) | 100 | > 100 | –
15 | Nc1nc2c(ncn2COCCO)c(=O)[nH]1 [ACYCLOVIR] | 0.3 (≈ 1.33 µM) | 330 | 3 (≈ 13.3 µM) | Survivors (Mus musculus [2]): 0%; Survivors (Mus musculus [19]): 100%; Survivors (Mus musculus [3]): 9%; Survivors (Mus musculus [6]): 55%; Survivors (Mus musculus [20]): 100%; Survivors (Mus musculus [21]): 91%; Survivors (Mus musculus [22]): 83%; Survivors (Mus musculus [23]): 54%; Survivors (Mus musculus [15]): 92%; Survivors (Mus musculus [24]): 75%
16 | O=c1[nH]c(=O)n([C@H]2C[C@H](O)[C@@H](CO)O2)cc1/C=C/Br [BRIVUDINE] | 0.003 (≈ 0.00901 µM) | 100 | 3 (≈ 9.01 µM) | Survivors (Mus musculus [2]): 0%; Survivors (Mus musculus [19]): 8%; Survivors (Mus musculus [3]): 0%; Survivors (Mus musculus [6]): 0%; Survivors (Mus musculus [20]): 33%; Survivors (Mus musculus [21]): 33%; Survivors (Mus musculus [22]): 18%; Survivors (Mus musculus [23]): 33%; Survivors (Mus musculus [15]): 8%; Survivors (Mus musculus [24]): 25%
17 | O=C([O-])P(=O)([O-])[O-].[Na+].[Na+].[Na+] [FOSCARNET SODIUM] | 10 | 330 | 30 | –
18 | O=c1[nH]c(=O)n([C@H]2C[C@H](O)[C@@H](CO)O2)cc1I [IDOXURIDINE] | 0.3 (≈ 0.847 µM) | 100 | 0.3 (≈ 0.847 µM) | –
19 | Nc1ncnc2c1ncn2[C@@H]1O[C@H](CO)[C@@H](O)[C@@H]1O [VIDARABINE] | 10 (≈ 37.4 µM) | 100 | 10 (≈ 37.4 µM) | –
